Values after ≈ are worked out from the molar mass of the structure shown.
How the values were obtained:
Format in all cases: functional
Fonsecaea compacta = experiment: Antifungal activity against Fonsecaea compacta after 7 days by micro-broth dilution method; settings: 168 h
Procedure, shortened: (§1)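 Clinical isolates supplied by a hospital were tested by NCCLS broth microdilution. Compounds were dissolved in DMSO, serially diluted in growth medium, inoculated and incubated at 35 C. Growth was read at 7 days for filamentous fungi. MIC80 was taken as the first well with about 80% less growth than the drug-free well.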

Candida albicans = experiment: Antifungal activity against Candida albicans ATCC Y0109 after 24 hrs by micro-broth dilution method
Procedure, shortened: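 An ATCC standard quality-control strain was included in each run of an NCCLS micro-broth dilution assay. Compounds were dissolved in DMSO, serially diluted in growth medium and incubated at 35 C. Reading was at 24 h, and MIC80 was the first well showing roughly 80% growth reduction versus the drug-free control.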

Cryptococcus neoformans = experiment: Antifungal activity against Cryptococcus neoformans ATCC BLS108 after 72 hrs by micro-broth dilution method
Procedure, shortened: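 This ATCC standard quality-control strain was tested in every assay by NCCLS microdilution. Test agents were dissolved in DMSO and serially diluted in growth medium. Cultures were incubated at 35 C and read at 72 h. MIC80 was the first well with approximately 80% reduced growth relative to the drug-free well.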

Candida tropicalis = experiment: Antifungal activity against Candida tropicalis after 7 days by micro-broth dilution method; settings: 168 h
Procedure, shortened: (§2)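 Micro-broth dilution followed NCCLS methods, using an ATCC standard quality-control strain for C. parapsilosis and a clinical isolate for C. tropicalis. Compounds were dissolved in DMSO, serially diluted in growth medium and incubated at 35 C. MIC80 was the first well with about 80% growth reduction compared with the drug-free well.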

Microsporum = experiment: Antifungal activity against Microsporum gypseum after 7 days by micro-broth dilution method; settings: 168 h; procedure, shortened: as §1
Aspergillus fumigatus = experiment: Antifungal activity against Aspergillus fumigatus after 7 days by micro-broth dilution method; settings: 168 h; procedure, shortened: as §1
Trichophyton rubrum = experiment: Antifungal activity against Trichophyton rubrum after 7 days by microbroth dilution method; settings: 168 h; procedure, shortened: as §1
Candida parapsilosis = experiment: Antifungal activity against Candida parapsilosis ATCC 0306392 after 7 days by micro-broth dilution method; settings: Lodderomyces parapsilosis, ATCC 0306392, 168 h; procedure, shortened: as §2

MIC80 (Fonsecaea compacta) [µg/mL]	MIC80 (Candida albicans) [µg/mL]	MIC80 (Cryptococcus neoformans) [µg/mL]	MIC80 (Candida tropicalis) [µg/mL]	MIC80 (Microsporum) [µg/mL]	MIC80 (Aspergillus fumigatus) [µg/mL]	MIC80 (Trichophyton rubrum) [µg/mL]	MIC80 (Candida parapsilosis) [µg/mL]	SMILES
0.0625 (≈ 0.107 µM)	0.25 (≈ 0.43 µM)	0.25 (≈ 0.43 µM)	4 (≈ 6.88 µM)	0.0625 (≈ 0.107 µM)	4 (≈ 6.88 µM)	0.25 (≈ 0.43 µM)	1 (≈ 1.72 µM)	O=C(Nc1ccc(N2CCN(CC(O)(Cn3cncn3)c3ccc(F)cc3F)CC2)c(F)c1)c1ccc([N+](=O)[O-])cc1 (stereo not drawn)
0.25 (≈ 0.578 µM)	0.25 (≈ 0.578 µM)	0.0152 (≈ 0.0351 µM)	4 (≈ 9.25 µM)	0.0625 (≈ 0.145 µM)	4 (≈ 9.25 µM)	0.25 (≈ 0.578 µM)	0.25 (≈ 0.578 µM)	Nc1ccc(N2CCN(CC(O)(Cn3cncn3)c3ccc(F)cc3F)CC2)c(F)c1 (stereo not drawn)
1 (≈ 1.72 µM)	0.0152 (≈ 0.0261 µM)	1 (≈ 1.72 µM)	0.0625 (≈ 0.107 µM)	0.0625 (≈ 0.107 µM)	1 (≈ 1.72 µM)	0.0152 (≈ 0.0261 µM)	0.0625 (≈ 0.107 µM)	O=C(Nc1ccc(N2CCN(CC(O)(Cn3cncn3)c3ccc(F)cc3F)CC2)c(F)c1)c1ccccc1[N+](=O)[O-] (stereo not drawn)
0.0625 (≈ 0.105 µM)	1 (≈ 1.69 µM)	1 (≈ 1.69 µM)	1 (≈ 1.69 µM)	0.0625 (≈ 0.105 µM)	16 (≈ 27 µM)	1 (≈ 1.69 µM)	1 (≈ 1.69 µM)	CCCCc1ccc(C(=O)Nc2ccc(N3CCN(CC(O)(Cn4cncn4)c4ccc(F)cc4F)CC3)c(F)c2)cc1 (stereo not drawn)
0.25 (≈ 0.443 µM)	0.25 (≈ 0.443 µM)	0.0625 (≈ 0.111 µM)	0.0625 (≈ 0.111 µM)	0.0152 (≈ 0.0269 µM)	1 (≈ 1.77 µM)	0.0625 (≈ 0.111 µM)	0.25 (≈ 0.443 µM)	Cc1ccc(C(=O)Nc2ccc(N3CCN(CC(O)(Cn4cncn4)c4ccc(F)cc4F)CC3)c(F)c2)c(C)c1 (stereo not drawn)

Further lines, the compound ahead of its results:

SMILES	MIC80 (Fonsecaea compacta) [µg/mL]	MIC80 (Candida albicans) [µg/mL]	MIC80 (Cryptococcus neoformans) [µg/mL]	MIC80 (Candida tropicalis) [µg/mL]	MIC80 (Microsporum) [µg/mL]	MIC80 (Aspergillus fumigatus) [µg/mL]	MIC80 (Trichophyton rubrum) [µg/mL]	MIC80 (Candida parapsilosis) [µg/mL]
COc1ccc(C(=O)Nc2ccc(N3CCN(CC(O)(Cn4cncn4)c4ccc(F)cc4F)CC3)c(F)c2)cc1 (stereo not drawn)	0.25 (≈ 0.441 µM)	0.0152 (≈ 0.0268 µM)	0.0625 (≈ 0.11 µM)	0.0152 (≈ 0.0268 µM)	0.25 (≈ 0.441 µM)	0.25 (≈ 0.441 µM)	0.25 (≈ 0.441 µM)	0.0152 (≈ 0.0268 µM)
C[C@@H](c1ncncc1F)[C@](O)(Cn1cncn1)c1ccc(F)cc1F [VORICONAZOLE]	0.0152 (≈ 0.0435 µM)	0.0152 (≈ 0.0435 µM)	0.0152 (≈ 0.0435 µM)	0.25 (≈ 0.716 µM)	0.0039 (≈ 0.0112 µM)	> 64	0.0039 (≈ 0.0112 µM)	1 (≈ 2.86 µM)
O=C(Nc1ccc(N2CCN(CC(O)(Cn3cncn3)c3ccc(F)cc3F)CC2)c(F)c1)c1ccc(Cl)cc1 (stereo not drawn)	0.0625 (≈ 0.109 µM)	0.0625 (≈ 0.109 µM)	0.25 (≈ 0.438 µM)	0.0152 (≈ 0.0266 µM)	0.25 (≈ 0.438 µM)	0.25 (≈ 0.438 µM)	0.0625 (≈ 0.109 µM)	0.0152 (≈ 0.0266 µM)
COc1ccccc1C(=O)Nc1ccc(N2CCN(CC(O)(Cn3cncn3)c3ccc(F)cc3F)CC2)c(F)c1 (stereo not drawn)	0.25 (≈ 0.441 µM)	0.0625 (≈ 0.11 µM)	0.0625 (≈ 0.11 µM)	0.0152 (≈ 0.0268 µM)	0.0625 (≈ 0.11 µM)	1 (≈ 1.76 µM)	0.0625 (≈ 0.11 µM)	0.25 (≈ 0.441 µM)
CC(=O)N1CCN(c2ccc(OC[C@H]3CO[C@](Cn4ccnc4)(c4ccc(Cl)cc4Cl)O3)cc2)CC1 [KETOCONAZOLE]	0.0625 (≈ 0.118 µM)	0.0625 (≈ 0.118 µM)	0.0625 (≈ 0.118 µM)	0.0625 (≈ 0.118 µM)	0.0039 (≈ 0.00734 µM)	1 (≈ 1.88 µM)	0.0625 (≈ 0.118 µM)	0.0625 (≈ 0.118 µM)
O=[N+]([O-])c1ccc(N2CCN(CC(O)(Cn3cncn3)c3ccc(F)cc3F)CC2)c(F)c1 (stereo not drawn)	0.0625 (≈ 0.135 µM)	0.0152 (≈ 0.0329 µM)	0.0152 (≈ 0.0329 µM)	0.0152 (≈ 0.0329 µM)	0.0152 (≈ 0.0329 µM)	1 (≈ 2.16 µM)	0.0152 (≈ 0.0329 µM)	0.0039 (≈ 0.00843 µM)
